Measurements from ChEMBL document CHEMBL3860041, “Synthesis, biological evaluation and molecular modeling study of some new methoxylated 2-benzylthio-quinazoline-4(3H)-ones as nonclassical antifolates” (Bioorg Med Chem Lett, 2016).

What was measured:
[1] = Growth inhibition of human MDA-MB-231 cells at 10 uM after 48 hrs by SRB assay relative to control; assay type: functional; details: MDA-MB-231, 48 h, read-out: GI
Summary of the method: (§1)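 NCI 60-cell-line panel, nine tumor subpanels; compounds tested at a single dose of 10 μM in the primary screen.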

[2] = Growth inhibition of human MCF7 cells at 10 uM after 48 hrs by SRB assay relative to control; assay type: functional; details: MCF7, 48 h, read-out: GI; summary of the method: as §1
[3] = Growth inhibition of human U251 cells at 10 uM after 48 hrs by SRB assay relative to control; assay type: functional; details: U-251, 48 h, read-out: GI
Summary of the method: (§2)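 Primary screen across the full NCI 60 human tumour cell line panel, which covers nine tumour subpanels. A single dose of 10 μM was applied to each line, and growth was recorded for each cell line.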

[4] = Growth inhibition of human NCI-322M cells at 10 uM after 48 hrs by SRB assay relative to control; assay type: functional; details: read-out: GI; summary of the method: as §1
[5] = Growth inhibition of human UACC257 cells at 10 uM after 48 hrs by SRB assay relative to control; assay type: functional; details: UACC-257, 48 h, read-out: GI; summary of the method: as §2
[6] = Growth inhibition of human HOP92 cells at 10 uM after 48 hrs by SRB assay relative to control; assay type: functional; details: HOP-92, 48 h, read-out: GI; summary of the method: as §1
[7] = Growth inhibition of human renal cancer cells after 48 hrs by SRB assay; assay type: functional; details: Cancer cell lines
Summary of the method: (§3)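 Follow-up NCI panel testing over a 5-log dose range for each cell line. GI50, TGI and LC50 were monitored, with 5-fluorouracil run as the positive control. Values are grouped by tumour subpanel.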

[8] = Growth inhibition of human MOLT4 cells at 10 uM after 48 hrs by SRB assay relative to control; assay type: functional; details: MOLT-4, 48 h, read-out: GI; summary of the method: as §1
Dihydrofolate reductase = target: T1, Dihydrofolate reductase (Bos taurus, UniProt P00376); test: Inhibition of bovine liver DHFR preincubated for 2 mins followed by addition of FH2 as substrate and NADPH
T1 sequence (P00376 whole entry): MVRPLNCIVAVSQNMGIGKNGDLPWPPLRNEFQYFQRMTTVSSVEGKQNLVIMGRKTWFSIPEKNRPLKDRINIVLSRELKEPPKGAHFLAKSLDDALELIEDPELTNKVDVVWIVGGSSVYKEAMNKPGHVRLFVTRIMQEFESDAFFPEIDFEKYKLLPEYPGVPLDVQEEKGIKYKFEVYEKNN

Cancer cell lines [9] = test: Potency index, ratio of 5-fluorouracil GI50 to compound GI50 for human ovarian cancer cells; assay type: functional
Summary of the method: (§4)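 GI50 for each cell line came from NCI panel testing over a 5-log dose range, with 5-fluorouracil tested alongside as the reference drug. The index relates the 5-fluorouracil GI50 to the compound GI50 within each tumour subpanel.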

Cancer cell lines [10] = test: Potency index, ratio of 5-fluorouracil GI50 to compound GI50 for human renal cancer cells; assay type: functional; summary of the method: as §4
[11] = Growth inhibition of human UO31 cells at 10 uM after 48 hrs by SRB assay relative to control; assay type: functional; details: UO-31, 48 h, read-out: GI; summary of the method: as §2
Leukemia cell = test: Potency index, ratio of 5-fluorouracil GI50 to compound GI50 for human leukemia cells; assay type: functional; summary of the method: as §4
[12] = Growth inhibition of human SF539 cells at 10 uM after 48 hrs by SRB assay relative to control; assay type: functional; details: SF-539, 48 h, read-out: GI; summary of the method: as §1
[13] = Growth inhibition of human SN12C cells at 10 uM after 48 hrs by SRB assay relative to control; assay type: functional; details: read-out: GI; summary of the method: as §2
[14] = Growth inhibition of human Hs 578T cells at 10 uM after 48 hrs by SRB assay relative to control; assay type: functional; details: read-out: GI; summary of the method: as §1
[15] = Growth inhibition of human SKOV3 cells at 10 uM after 48 hrs by SRB assay relative to control; assay type: functional; details: SK-OV-3, 48 h, read-out: GI; summary of the method: as §2
[16] = Growth inhibition of human LOXIMVI cells at 10 uM after 48 hrs by SRB assay relative to control; assay type: functional; details: LOX IMVI, read-out: GI; summary of the method: as §1
[17] = Growth inhibition of human colon cancer cells after 48 hrs by SRB assay; assay type: functional; details: Cancer cell lines; summary of the method: as §3
Cancer cell lines [18] = test: Potency index, ratio of 5-fluorouracil GI50 to compound GI50 for human prostate cancer cells; assay type: functional; summary of the method: as §4
[19] = Growth inhibition of human SR cells at 10 uM after 48 hrs by SRB assay relative to control; assay type: functional; details: read-out: GI; summary of the method: as §2
[20] = Growth inhibition of human SF268 cells at 10 uM after 48 hrs by SRB assay relative to control; assay type: functional; details: SF-268, 48 h, read-out: GI; summary of the method: as §1
Cancer cell lines [21] = test: Potency index, ratio of 5-fluorouracil GI50 to compound GI50 for human CNS cancer cells; assay type: functional; summary of the method: as §4
[22] = Growth inhibition of human UACC62 cells at 10 uM after 48 hrs by SRB assay relative to control; assay type: functional; details: UACC-62, 48 h, read-out: GI; summary of the method: as §2
[23] = Growth inhibition of human OVCAR4 cells at 10 uM after 48 hrs by SRB assay relative to control; assay type: functional; details: OVCAR-4, 48 h, read-out: GI; summary of the method: as §1
[24] = Growth inhibition of human melanoma cells after 48 hrs by SRB assay; assay type: functional; details: Melanoma cell; summary of the method: as §3
[25] = Growth inhibition of human SK-MEL-28 cells at 10 uM after 48 hrs by SRB assay relative to control; assay type: functional; details: SK-MEL-28, 48 h, read-out: GI; summary of the method: as §2
[26] = Growth inhibition of human 786-0 cells at 10 uM after 48 hrs by SRB assay relative to control; assay type: functional; details: 786-0, 48 h, read-out: GI; summary of the method: as §1
[27] = Growth inhibition of human OVCAR8 cells at 10 uM after 48 hrs by SRB assay relative to control; assay type: functional; details: OVCAR-8, 48 h, read-out: GI; summary of the method: as §1
[28] = Growth inhibition of human SK-MEL-5 cells at 10 uM after 48 hrs by SRB assay relative to control; assay type: functional; details: SK-MEL-5, 48 h, read-out: GI; summary of the method: as §2
[29] = Growth inhibition of human HCC2998 cells at 10 uM after 48 hrs by SRB assay relative to control; assay type: functional; details: HCC 2998, 48 h, read-out: GI; summary of the method: as §1
[30] = Growth inhibition of human HT-29 cells at 10 uM after 48 hrs by SRB assay relative to control; assay type: functional; details: HT-29, 48 h, read-out: GI; summary of the method: as §1
[31] = Growth inhibition of human RXF393 cells at 10 uM after 48 hrs by SRB assay relative to control; assay type: functional; details: RXF 393, 48 h, read-out: GI; summary of the method: as §1
[32] = Growth inhibition of human A549 cells at 10 uM after 48 hrs by SRB assay relative to control; assay type: functional; details: A549, 48 h, read-out: GI; summary of the method: as §1
[33] = Growth inhibition of human Caki1 cells at 10 uM after 48 hrs by SRB assay relative to control; assay type: functional; details: CAKI-1, 48 h, read-out: GI; summary of the method: as §1
[34] = Growth inhibition of human A498 cells at 10 uM after 48 hrs by SRB assay relative to control; assay type: functional; details: A498, 48 h, read-out: GI; summary of the method: as §1

COc1ccc(-n2c(SCc3cc(OC)c(OC)c(OC)c3)nc3ccc(C)cc3c2=O)c(OC)c1
inhibition of growth at 10 µM [1]: 55.2%
inhibition of growth at 10 µM [2]: 84.6%
inhibition of growth at 10 µM [3]: 75.2%
inhibition of growth at 10 µM [4]: 72%
inhibition of growth at 10 µM [5]: < 10%
inhibition of growth at 10 µM [6]: 77.3%
GI50 [7]: 15.4 µM
LC50 [7]: > 100 µM
TGI [7]: 92.5 µM
inhibition of growth at 10 µM [8]: 88.7%
IC50 (Dihydrofolate reductase): 3 µM
RatioGI50 (Cancer cell lines [9]): 2 - 10
RatioGI50 (Cancer cell lines [10]): 2 - 10
inhibition of growth at 10 µM [11]: 81.8%
RatioGI50 (Leukemia cell): 2 - 10
inhibition of growth at 10 µM [12]: 80%
inhibition of growth at 10 µM [13]: 54.8%
inhibition of growth at 10 µM [14]: 93.3%
inhibition of growth at 10 µM [15]: 54.7%
inhibition of growth at 10 µM [16]: 68.4%
GI50 [17]: 4.4 µM
LC50 [17]: > 100 µM
TGI [17]: 87.4 µM
RatioGI50 (Cancer cell lines [18]): 2 - 10
inhibition of growth at 10 µM [19]: 92.3%
inhibition of growth at 10 µM [20]: 55.9%
RatioGI50 (Cancer cell lines [21]): 2 - 10
inhibition of growth at 10 µM [22]: 75.6%
inhibition of growth at 10 µM [23]: 42.6%
GI50 [24]: 4.2 µM
LC50 [24]: 89.9 µM
TGI [24]: 77.4 µM
inhibition of growth at 10 µM [25]: 59.2%
inhibition of growth at 10 µM [26]: 70.4%
inhibition of growth at 10 µM [27]: 54.5%
inhibition of growth at 10 µM [28]: 82.4%
inhibition of growth at 10 µM [29]: 54.5%
inhibition of growth at 10 µM [30]: 88.8%
inhibition of growth at 10 µM [31]: 80.4%
inhibition of growth at 10 µM [32]: 81.1%
inhibition of growth at 10 µM [33]: 86.7%

COc1cc2nc(SCc3cc(OC)c(OC)c(OC)c3)n(Cc3ccccc3)c(=O)c2cc1OC
inhibition of growth at 10 µM [1]: 64%
inhibition of growth at 10 µM [2]: 89.9%
inhibition of growth at 10 µM [3]: 71%
inhibition of growth at 10 µM [4]: 54.6%
inhibition of growth at 10 µM [5]: 36.7%
inhibition of growth at 10 µM [6]: 37.4%
GI50 [7]: 4.7 µM
LC50 [7]: 85.7 µM
TGI [7]: 49.1 µM
inhibition of growth at 10 µM [8]: 83.3%
IC50 (Dihydrofolate reductase): 2 µM
RatioGI50 (Cancer cell lines [9]): 2 - 10
RatioGI50 (Cancer cell lines [10]): 2 - 10
inhibition of growth at 10 µM [11]: 65.3%
RatioGI50 (Leukemia cell): 2 - 10
inhibition of growth at 10 µM [13]: 58.8%
inhibition of growth at 10 µM [14]: 73.3%
inhibition of growth at 10 µM [15]: 70.2%
inhibition of growth at 10 µM [16]: 62.3%
GI50 [17]: 2.2 µM
LC50 [17]: > 100 µM
TGI [17]: 87.8 µM
RatioGI50 (Cancer cell lines [18]): 2 - 10
inhibition of growth at 10 µM [19]: 93.8%
inhibition of growth at 10 µM [20]: 62.2%
RatioGI50 (Cancer cell lines [21]): 2 - 10
inhibition of growth at 10 µM [22]: 76.6%
inhibition of growth at 10 µM [23]: 55.8%
GI50 [24]: 2.6 µM
LC50 [24]: 78.7 µM
TGI [24]: 45.9 µM
inhibition of growth at 10 µM [25]: 60.8%
inhibition of growth at 10 µM [26]: 63.3%
inhibition of growth at 10 µM [27]: < 10%
inhibition of growth at 10 µM [29]: 59.2%
inhibition of growth at 10 µM [30]: 89.4%
inhibition of growth at 10 µM [31]: 95.5%
inhibition of growth at 10 µM [32]: 63.2%
inhibition of growth at 10 µM [33]: 74.3%

COc1cc(CSc2nc3ccc(C)cc3c(=O)n2Cc2ccccc2)cc(OC)c1OC
inhibition of growth at 10 µM [1]: 55.6%
inhibition of growth at 10 µM [2]: 82%
inhibition of growth at 10 µM [3]: 67%
inhibition of growth at 10 µM [4]: 53.8%
inhibition of growth at 10 µM [5]: 52.6%
inhibition of growth at 10 µM [6]: 43.4%
GI50 [7]: 4.3 µM
LC50 [7]: 97.9 µM
TGI [7]: 61.4 µM
inhibition of growth at 10 µM [8]: 69.2%
IC50 (Dihydrofolate reductase): 1 µM
RatioGI50 (Cancer cell lines [9]): 10
RatioGI50 (Cancer cell lines [10]): 10
inhibition of growth at 10 µM [11]: 68%
RatioGI50 (Leukemia cell): 10
inhibition of growth at 10 µM [13]: 60%
inhibition of growth at 10 µM [14]: 79.3%
inhibition of growth at 10 µM [15]: 76.1%
inhibition of growth at 10 µM [16]: 60.2%
GI50 [17]: 1.6 µM
LC50 [17]: 87.1 µM
TGI [17]: 76.1 µM
RatioGI50 (Cancer cell lines [18]): 10
inhibition of growth at 10 µM [19]: 82%
inhibition of growth at 10 µM [20]: 48.5%
RatioGI50 (Cancer cell lines [21]): 10
inhibition of growth at 10 µM [22]: 78.6%
inhibition of growth at 10 µM [23]: 46.9%
GI50 [24]: 3.2 µM
LC50 [24]: > 100 µM
TGI [24]: 58.4 µM
inhibition of growth at 10 µM [25]: 48%
inhibition of growth at 10 µM [26]: 53.2%
inhibition of growth at 10 µM [27]: 64.9%
inhibition of growth at 10 µM [28]: 82.2%
inhibition of growth at 10 µM [29]: 57%
inhibition of growth at 10 µM [30]: 89.5%
inhibition of growth at 10 µM [34]: 93%
inhibition of growth at 10 µM [32]: 60%
inhibition of growth at 10 µM [33]: 71.3%
